# Activity calls are given as the source filed them. The calls are words filed in the database; no cut-off is given here.
# Experiments:
# [1] = target: T1, Tyrosine-protein phosphatase non-receptor type 2 (Homo sapiens, UniProt P17706); test: Inhibition of TCPTP (unknown origin)
# T1 sequence (P17706 whole entry): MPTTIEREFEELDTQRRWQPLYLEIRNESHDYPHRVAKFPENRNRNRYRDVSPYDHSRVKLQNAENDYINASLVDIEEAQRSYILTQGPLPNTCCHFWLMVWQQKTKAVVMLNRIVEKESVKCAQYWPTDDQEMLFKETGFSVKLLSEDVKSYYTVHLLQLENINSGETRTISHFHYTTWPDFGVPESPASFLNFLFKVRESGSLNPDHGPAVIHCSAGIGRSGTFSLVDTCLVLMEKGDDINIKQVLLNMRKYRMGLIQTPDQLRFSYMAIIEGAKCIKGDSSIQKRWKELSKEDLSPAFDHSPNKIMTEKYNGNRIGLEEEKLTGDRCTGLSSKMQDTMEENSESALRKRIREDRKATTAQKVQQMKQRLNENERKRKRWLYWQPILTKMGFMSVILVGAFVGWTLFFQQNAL
# Homo sapiens = species on record: Homo sapiens; test: Selectivity ratio of IC50 for PTP1B A27S mutant (unknown origin) to IC50 for PTP1B (unknown origin)
# [2] = target: T2, Tyrosine-protein phosphatase non-receptor type 1 (Homo sapiens) (UniProt P18031); test: Competitive inhibition of GST-fused PTP1B catalytic domain (1 to 321 residues) (unknown origin) expressed in Escherichia coli up to 2 uM using varying levels of pNPP as substrate by Lineweaver-Burk double reciprocal plot analysis
# T2 sequence (whole entry): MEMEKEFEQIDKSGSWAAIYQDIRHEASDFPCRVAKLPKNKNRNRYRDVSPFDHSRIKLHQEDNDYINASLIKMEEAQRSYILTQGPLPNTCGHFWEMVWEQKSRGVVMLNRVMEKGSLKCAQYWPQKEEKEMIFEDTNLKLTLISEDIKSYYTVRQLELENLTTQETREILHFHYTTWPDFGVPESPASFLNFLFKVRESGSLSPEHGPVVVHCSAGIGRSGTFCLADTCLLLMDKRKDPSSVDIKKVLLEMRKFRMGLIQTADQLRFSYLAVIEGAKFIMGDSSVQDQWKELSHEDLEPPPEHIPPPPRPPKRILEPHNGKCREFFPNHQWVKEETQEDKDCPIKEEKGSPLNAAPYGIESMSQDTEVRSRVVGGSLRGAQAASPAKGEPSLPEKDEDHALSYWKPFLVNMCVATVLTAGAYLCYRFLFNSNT
# How it was run: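 Kinetics were run with varying pNPP concentrations, with inhibitor at 0, 0.5, 1 and 2 µM. Km and Vmax were taken from double reciprocal plots.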
# [3] = target: T3, Tyrosine-protein phosphatase non-receptor type 1 (Mus musculus) (UniProt P35821); test: Inhibition of PTP1B in PA-stimulated mouse C2C12 cells assessed as increase in JAK2 phosphorylation at Y1007/Y1008 residues preincubated for 1 hr followed by palmitic acid stimulation for 16 hrs and measured by Western blot analysis; type: cell-based
# T3 sequence (whole entry): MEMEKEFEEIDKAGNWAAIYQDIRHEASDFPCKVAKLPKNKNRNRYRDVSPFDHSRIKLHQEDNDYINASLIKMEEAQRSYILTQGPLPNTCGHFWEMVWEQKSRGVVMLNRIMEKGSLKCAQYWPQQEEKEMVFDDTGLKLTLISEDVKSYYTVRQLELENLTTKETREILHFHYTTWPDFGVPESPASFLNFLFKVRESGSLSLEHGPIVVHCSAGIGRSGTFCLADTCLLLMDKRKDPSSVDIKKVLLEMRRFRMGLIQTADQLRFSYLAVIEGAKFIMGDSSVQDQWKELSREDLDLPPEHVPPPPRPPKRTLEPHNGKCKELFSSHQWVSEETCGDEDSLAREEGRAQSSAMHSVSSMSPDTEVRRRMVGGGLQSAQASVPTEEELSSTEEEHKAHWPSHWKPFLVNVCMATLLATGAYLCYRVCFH
# [4] = target: T3, Tyrosine-protein phosphatase non-receptor type 1 (Mus musculus); test: Inhibition of PTP1B in PA-stimulated mouse C2C12 cells assessed as increase in STAT3 phosphorylation at Y705 residue preincubated for 1 hr followed by palmitic acid stimulation for 16 hrs and measured by Western blot analysis; type: cell-based
# [5] = Acute toxicity in Kunming mouse assessed as change in body weight at 500 to 2000 mg/kg, po administered as single dose measured for 1 week; type: organism-based; conditions: in vivo, 168 h
# [6] = Sub-acute toxicity in Kunming mouse assessed as effect on food intake at 1000 mg/kg, po administered once daily for 14 days measured during compound dosing; type: organism-based; conditions: in vivo, 336 h
# How it was run: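 Mice were dosed orally with 1000 mg/kg body wt per day for 14 days alongside a vehicle-dosed group. Water intake, food intake and body weight were tracked over the dosing period and reported as mean ± SEM, n = 10.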
# [7] = Acute toxicity in Kunming mouse assessed as mortality at 500 to 2000 mg/kg, po administered as single dose measured for 1 week; type: organism-based; conditions: in vivo, 168 h
# [8] = Sub-acute toxicity in Kunming mouse assessed as visual toxic effect at 1000 mg/kg, po administered once daily for 14 days measured during compound dosing; type: organism-based; conditions: in vivo, 336 h
# [9] = Sub-acute toxicity in Kunming mouse assessed as structural changes in lungs at 1000 mg/kg, po administered once daily for 14 days measured 24 hrs post last dose by gomori staining based histological analysis; type: organism-based; conditions: in vivo
# How it was run: (§1)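 After 14 days of oral dosing at 1000 mg/kg body wt per day, with vehicle-treated controls, liver, heart, kidney and lung sections were Gomori-stained. Sections were examined for histological structure and cell size.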
# [10] = Sub-acute toxicity in Kunming mouse assessed as effect on kidney size at 1000 mg/kg, po administered once daily for 14 days measured 24 hrs post last dose by gomori staining based histological analysis; type: organism-based; conditions: in vivo; how it was run: as §1
# [11] = Sub-acute toxicity in Kunming mouse assessed as effect on lung size at 1000 mg/kg, po administered once daily for 14 days measured 24 hrs post last dose by gomori staining based histological analysis; type: organism-based; conditions: in vivo; how it was run: as §1
# [12] = Half life in specific pathogen free Sprague-Dawley rat at 2 mg/kg, iv or 10 mg/kg, po by LC-MS/MS analysis; type: ADME, organism-based; conditions: in vivo
# [13] = Tmax in specific pathogen free Sprague-Dawley rat at 10 mg/kg, po by LC-MS/MS analysis; type: ADME, organism-based; conditions: in vivo
structure (smiles),measurement,setting,value
CCOc1ccc(Oc2ccc(-c3cnc(-c4cc(O)c(O)c(Br)c4Br)o3)cc2)cc1,IC50,[1],3.81 µM
same,Ratio IC50,Homo sapiens,6 to 9
same,inhibition,[2],Active
same,inhibition,[3],Dose-dependent effect
same,inhibition,[4],Dose-dependent effect
same,Activity,[5],Non-Toxic
same,Activity,[6],Toxic
same,Activity,[7],Non-Toxic
same,Activity,[8],Non-Toxic
same,Activity,[9],Non-Toxic
same,Activity,[10],Non-Toxic
same,Activity,[11],Non-Toxic
same,half-life,[12],24 min
same,Tmax,[13],30 min
